From PubChem BioAssay
OXTR potentiator: potentiates the human oxytocin receptor response; AID 2445; activation, % at 3 µM; CHO-OTR cells, Fluo-8 calcium fluorescence, potentiator mode; 0% = oxytocin EC15, 100% = EC100; P30559; hit rate 0.061% among 320,000;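 active = activation above that plate's cutoff, the mean activation of tested compounds plus 3 SD, cut at about 6.6% in these data, passing the limit was not always enough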;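 also: 100% uses oxytocin at 75 nM as the full agonist control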
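System: human OTR in CHO cells / Also added: sub-maximal oxytocin, roughly EC15 / Control set: EC15 oxytocin low, 75 nM oxytocin high / Schedule: 6 min compound pre-incubation at room temperature, 100 s kinetic read / Compound: single-point 3.0 µM / Replication: singlicate / Technique: Fluo-8 calcium dye fluorescence / Read-out basis: % activation of max/min ratio relative to oxytocin controls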
V1R ag counter: V1a receptor agonism, counter-screen for OXTR agonists. CHO-V1R cells, Fluo-8 calcium fluorescence, agonist mode; 0% DMSO, 100% 3 nM vasopressin. activation, % at 3 µM. hit rate 0.25% among 320,000. AID 2797;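 active = activation above the mean activation of all tested compounds plus 3 SD, per screening run, cut at about 20% in these data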;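 also: signal is peak over basal fluorescence ratio across a 100 second FLIPR read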
Target sequence (P37288 whole entry, looked up): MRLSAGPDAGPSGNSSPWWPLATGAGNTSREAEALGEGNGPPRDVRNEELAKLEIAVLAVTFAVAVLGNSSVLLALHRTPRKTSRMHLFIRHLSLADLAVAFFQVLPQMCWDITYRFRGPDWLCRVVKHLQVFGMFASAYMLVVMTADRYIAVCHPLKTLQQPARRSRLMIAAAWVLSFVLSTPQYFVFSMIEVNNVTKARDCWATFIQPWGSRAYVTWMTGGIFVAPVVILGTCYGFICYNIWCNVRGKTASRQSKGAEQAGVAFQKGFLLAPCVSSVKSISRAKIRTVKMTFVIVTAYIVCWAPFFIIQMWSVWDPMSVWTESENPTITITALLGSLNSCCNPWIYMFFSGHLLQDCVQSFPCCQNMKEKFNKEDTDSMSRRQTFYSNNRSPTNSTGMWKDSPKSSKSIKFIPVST
TAAR1 agonist: agonists of human TAAR1. Q96RJ0. CHO RD-HGA16 TAAR1, Fluo-8 calcium fluorescence; vehicle wells 0%, saturating PEA agonist 100%. activation, % at 3 µM. hit rate 0.99% among 360,000;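 active = activation above the mean activation of all test compounds in the run plus 3 SD, cut at about 38% in these data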
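Assay system: CHO-derived RD-HGA16 cells with stable Gα16 and human TAAR1; timing: 17-24 h seeding, 75 min 37 °C dye, 30 min RT; read-out: % activation from peak over basal fluorescence ratio, DMSO-to-PEA scaled; measured by: kinetic Fluo-8 calcium fluorescence; benchmarks: low control DMSO, high control PEA (EC100); doses: 3 µM single concentration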
OXTR agonist: human OXTR agonism; P30559; CHO-OTR cells, Fluo-8 calcium fluorescence; normalized: DMSO 0%, oxytocin 100%; activation, % at 3 µM; hit rate 0.32% among 320,000; AID 2435;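 active = activation above the mean of all tested compounds plus 3 SD, cutoff set per screening run, cut at about 20% in these data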;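 also: peak over basal fluorescence ratio from a 100 s FLIPR kinetic read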
TAAR1 antagonist: antagonists of human TAAR1. hit rate 1.5% among 360,000. CHO RD-HGA16 TAAR1, Fluo-8 calcium fluorescence, antagonist. Q96RJ0. inhibition, % at 3 µM;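 active = inhibition above a per-plate cutoff, the mean inhibition of test compounds on that plate plus 3 SD, cut at about 49% in these data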;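 also: 0% = DMSO plus EC80 beta-PEA response and 100% = DMSO alone without agonist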
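test system = CHO RD-HGA16 cells bearing hTAAR1 | replication = singlicate | controls = DMSO-only wells and EC80 β-PEA-stimulated wells | reagent = EC80 β-phenethylamine stimulus | read-out basis = percent inhibition of PEA-evoked calcium signal, max/basal emission ratio | schedule = seeding 17-24 h prior, 75-min 37 °C, 30-min RT dye loading | signal = kinetic Fluo-8 calcium fluorescence measurement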
TAAR1 nonsel count: counter-screen for TAAR1 antagonists: nonselective antagonists; inhibition, % at 3 µM; hit rate 77% among 2,400; shares compounds with TAAR1 antagonist; counterscreen cell line, calcium fluorescence, antagonist mode; AID 651780; in the data active = inhibition above about 22%;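 also: CHO-Ga16 host cells stimulated with ATP at an EC80 level; 0% = agonist EC80 plus vehicle and 100% = vehicle without agonist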
TAAR1 ant conf: confirmation of human TAAR1 antagonists; hit rate 40% among 2,400; TAAR1-expressing cells, fluorescence antagonist read-out; shares compounds with TAAR1 antagonist; AID 651785; inhibition, % at 3 µM; in the data active = inhibition above about 49%;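 also: CHO-Ga16 host cells challenged with agonist PEA near its EC80; 0% = agonist at EC80 plus vehicle and 100% = vehicle with no agonist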
Ga16 nonsel ag: counter-screen for TAAR1 antagonists: nonselective Ga16 agonists. shares compounds with TAAR1 antagonist. Ga16-expressing cells, calcium fluorescence, agonist counterscreen. activation, % at 3 µM. hit rate 18% among 2,400; in the data active = activation above about 12%;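 also: 0% = vehicle wells and 100% = saturating stimulus response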
TAAR1 ag counter: TAAR1 agonism, antagonist counter-screen; shares compounds with TAAR1 antagonist; hTAAR1 cell line, fluorescence activation, agonist mode; activation, % at 3 µM; hit rate 2% among 2,400; AID 651955; in the data active = activation above about 37%;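 also: CHO cells stably expressing TAAR1 with calcium dye readout; 0% = DMSO vehicle and 100% = full agonist response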
* = called active by the depositor; x = no result shown. In the library only some 2.3% were active in any assay of this set; here they are far more common.

SMILES	OXTR potentiator	V1R ag counter	TAAR1 agonist	OXTR agonist	TAAR1 antagonist	TAAR1 nonsel count	TAAR1 ant conf	Ga16 nonsel ag	TAAR1 ag counter
O=C(NCc1cc([N+](=O)[O-])ccc1O)c1cc(-c2ccncc2)nc2ccccc12	-13	3	19	3	67*	32*	56*	11	8
C=CCOc1ccc(/C=C/C(=O)OCc2csc(CC(=O)Nc3ccccc3C)n2)cc1	-9	6	4	6	66*	38*	52*	8	7
CCc1nc(SCC(=O)NCCc2ccccc2)n[nH]1	1	0	33	0	75*	-2	70*	0	49*
O=C(Nc1ccc(Cl)c(S(=O)(=O)N2CCOCC2)c1)c1ccc(Cl)nc1	x	x	24	x	67*	32*	52*	12*	15
COc1ccccc1N(C)S(=O)(=O)c1ccc(C(=O)OCC(=O)NCc2cccs2)cc1	-6	3	15	1	83*	38*	62*	10	13
COc1cc(/C=N/Nc2nc(Nc3ccccc3)nc(-n3nc(C)cc3C)n2)cc(OC)c1OC	-8	-1	6	-2	64*	24*	38	6	7
COc1ccc2[nH]c3c(N4CCc5ccccc5C4)ncnc3c2c1	-17	9	10	7	36	x	x	x	x
CC1CCCN(c2ccc(C(=O)Nc3ccc4c(c3)OCO4)cc2[N+](=O)[O-])C1 (configuration not stated)	-9	-1	0	-3	70*	25*	73*	7	8
CC(=O)Nc1cc(-c2cccc(F)c2)cn2c(-c3ccccc3)cnc12	x	x	11	x	61*	35*	43	4	8
CN1CCN(C(=O)c2cccc(-c3ccc4nccn4c3)c2)CC1	x	x	1	x	-5	x	x	x	x
O=C(Cn1c(C(F)(F)F)nc2ccccc21)OCC(=O)c1c[nH]c2ccccc12	-10	3	13	4	41	x	x	x	x
Cc1cccc(C(=O)OCC(=O)Nc2c(C)nn(-c3ccccc3)c2C)c1O	-9	2	7	0	27	x	x	x	x
C[C@H](O)[C@@H]1C(=O)N2CCc3c([nH]c4c(-c5ccccc5)cccc34)[C@@H]2C[C@@H]1N(C)C(=O)Nc1cccc2ccccc12	x	x	5	x	27	x	x	x	x
CCN(CC)S(=O)(=O)c1ccc(N2CCOCC2)c(NC(=O)c2c3c(nc4ccccc24)CCC3)c1	-4	3	13	-2	56*	18	36	7	7
CC(C)(C)OC(=O)N(CCc1ccccc1)Cc1ccc(OCc2cccc(NC(=O)C3CCCC3)c2)cc1	x	x	4	x	8	x	x	x	x
CN(Cc1cn(Cc2ccccc2)nn1)C1CN(Cc2cn(Cc3ccccc3)nn2)S(=O)(=O)C1 (configuration not stated)	x	x	-1	x	-4	x	x	x	x
COc1ccc(-c2cc(C(=O)NCCCN3CCCC3=O)c3ccccc3n2)cc1	7	0	10	0	50*	20	33	7	3
C[C@H]1CNC(=O)c2c(C(=O)N3CCN(c4ccccc4)CC3)ncn21	x	x	0	x	13	x	x	x	x
CCN(CC)S(=O)(=O)c1ccc(N2CCOCC2)c(NC(=O)c2cc(-c3ccccn3)nc3ccccc23)c1	x	x	18	x	71*	27*	52*	8	11
CC(=O)CCc1ccc(OCCCOc2cccc3cccnc23)cc1	-16	9	15	7	68*	32*	46	11	18
COc1ccc(OC)c(-c2cc(C(=O)Nc3ccccc3C(N)=O)c3ccccc3n2)c1	-5	2	21	0	76*	34*	54*	11	9
O=S1(=O)c2cc(Cl)ccc2N2CCC[C@@H]2CN1Cc1ccc(Cl)c(Cl)c1	x	x	2	x	-12	x	x	x	x
O=C1NC[C@H](CCCCN2C[C@H](Cc3ccccc3)N(CCc3ccccc3)C(=O)C2=O)N(CC2CCCCC2)C1=O	x	x	2	x	-27	x	x	x	x
COC(=O)C1=C(C)N(Cc2ccc(C(F)(F)F)cc2)C(=NCc2ccccc2)NC1c1ccc(Cl)cc1 (configuration not stated)	x	x	17	x	43	x	x	x	x
C[C@@H](NCCc1ccc(O)cc1)[C@@H](O)c1ccc(O)cc1	-2	0	4	-1	-12	x	x	x	x
SMILES	OXTR potentiator	V1R ag counter	TAAR1 agonist	OXTR agonist	TAAR1 antagonist	TAAR1 nonsel count	TAAR1 ant conf	Ga16 nonsel ag	TAAR1 ag counter
CC(=O)Nc1cc(-c2ccccc2F)cn2c(-c3ccccc3)cnc12	x	x	4	x	68*	28*	47	10	14
CCc1ccc(/C=N/Nc2ncnc3nc[nH]c23)cc1	-6	-1	-4	0	-25	x	x	x	x
O=C1c2ccccc2C(c2nnnn2-c2ccc3c(c2)OCCO3)N1Cc1ccccc1 (configuration not stated)	x	x	3	x	-6	x	x	x	x
Cc1ccc(-c2[nH]ncc2/C=N/n2c(C)nc3ccccc3c2=O)cc1	2	0	11	2	50*	23*	40	7	8
Cc1ccc(S(=O)(=O)N2CCCC(C(=O)Nc3ccc(NC(=O)c4ccccn4)cc3)C2)cc1 (configuration not stated)	-4	0	15	1	55*	32*	53*	8	11
COc1ccc(C(=O)Cn2c(NCCCO)nc3ccccc32)cc1	x	x	5	x	-8	x	x	x	x
O=C(CC[C@H]1O[C@@H](n2cnc3c(NC(=O)c4ccccc4)ncnc32)[C@H](O)[C@@H]1O)NCc1cccc2ccccc12	x	x	0	x	4	x	x	x	x
NC(=S)NNC(=O)Nc1ccc(Cl)c(Cl)c1	-8	0	12	0	13	x	x	x	x
O=C(NCCS(=O)(=O)N1CCN(c2ccccc2F)CC1)c1ccc2c(c1)OCO2	-6	3	4	2	-13	x	x	x	x
COc1ccc(Nc2cc(C)nc(N)n2)cc1	-4	0	18	1	0	x	x	x	x
COC(=O)C1=C(C)N(C)C(=NCc2ccc(C(F)(F)F)cc2)NC1c1ccc(F)cc1 (configuration not stated)	x	x	20	x	20	x	x	x	x
O=[N+]([O-])c1ccc(N2N=C(c3ccco3)CC2c2ccccc2)cc1 (configuration not stated)	-17	4	9	2	42	x	x	x	x
CCN(c1ccccc1)S(=O)(=O)c1cc(NC(=O)CN2CCN(C)CC2)ccc1Cl	-3	2	3	2	-8	x	x	x	x
Cc1cc(NCCO)nc(-n2nc(C)cc2C)n1	-8	0	1	1	57*	-3	-4	2	2
